Only some compounds are listed: those with a hit (about 2.9% of all), similar ones and a draw of the others.
Runt-CBFb FRET: blocks binding of human RUNX1 Runt domain to CBFb; Q01196+Q13951; inhibition, % at 20 µM; hit rate 0.46% among 220,000; Cerulean-Runt/Venus-CBFb FRET ratio 530/480, 1 h;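 active = inhibition over about 50% at 20 µM in the single-dose screen, limit read from the data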
Target sequence (Q01196 whole entry, looked up, the tested form may be a part): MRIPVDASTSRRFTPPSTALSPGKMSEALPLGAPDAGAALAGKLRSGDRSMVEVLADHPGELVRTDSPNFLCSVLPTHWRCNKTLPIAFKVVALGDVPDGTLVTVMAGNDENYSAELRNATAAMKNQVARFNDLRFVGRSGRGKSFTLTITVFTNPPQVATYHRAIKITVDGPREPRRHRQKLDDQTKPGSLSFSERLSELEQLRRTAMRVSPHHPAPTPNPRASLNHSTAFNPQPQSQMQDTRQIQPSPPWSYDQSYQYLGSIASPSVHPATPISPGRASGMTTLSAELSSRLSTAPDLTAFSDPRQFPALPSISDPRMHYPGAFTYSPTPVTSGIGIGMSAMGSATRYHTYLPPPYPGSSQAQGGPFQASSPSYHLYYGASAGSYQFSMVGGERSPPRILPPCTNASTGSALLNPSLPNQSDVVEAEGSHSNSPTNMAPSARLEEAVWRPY
Target sequence (Q13951 whole entry, looked up, the tested form may be a part): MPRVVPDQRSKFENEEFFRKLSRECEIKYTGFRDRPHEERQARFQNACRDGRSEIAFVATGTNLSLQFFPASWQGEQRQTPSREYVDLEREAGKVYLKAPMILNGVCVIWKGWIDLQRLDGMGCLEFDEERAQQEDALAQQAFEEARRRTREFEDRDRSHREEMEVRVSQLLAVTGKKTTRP
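System: Cerulean-labeled Runt domain protein | Quantity: 100 nM of each labeled protein | Schedule: 1 h compound exposure, room temperature | Detection: Fluorescence energy transfer, 422 nm excitation, 530/480 nm emission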
Hck-Nef inh: blocks Nef-activated human Hck kinase; P08631; Recombinant Hck-YEEI plus Nef, Z-Lyte FRET kinase assay; inhibition, % at 20 µM; hit rate 0.68% among 220,000; AID 463187;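 active = Hck-Nef kinase inhibition above about 50%, limit read from the data; inactive = inhibition below that limit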
Runt-SMMHC FRET: inhibitors of human RUNX1 Runt domain binding to CBFb-SMMHC. Q01196+Q13951. Cerulean-Runt/Venus-CBFb-SMMHC FRET ratio 530/480, 1 h. inhibition, % at 20 µM. hit rate 0.74% among 220,000;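 active = mean inhibition across duplicate retests at 20 µM reaching about 50%, limit read from the data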;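 note: inhibitors lower the FRET ratio by blocking Runt binding to CBFb-SMMHC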
PfM18AAP inh: PfM18AAP enzyme inhibition | AID 1822 | hit rate 1.2% among 290,000 | recombinant PfM18AAP, H-Glu-NHMec fluorogenic cleavage | inhibition, % at 7.35 µM;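 active = inhibition above the campaign mean inhibition over all tested compounds plus 3 SD, cut at about 28% in these data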
RanGTP-Imp inh: inhibitors of RanGTP-importin-beta interaction, primary screen, biochemical, FRET, CFP-Ran, YFP-importin-beta, homogeneous | cell-free CFP-Ran/YFP-importin-beta FRET ratio | AID 2216 | inhibition, % (test concentration not listed) | hit rate 1.1% among 300,000;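 active = more than half of the replicate wells show a fall in the fluorescence ratio signal beyond about 16%, limit read from the data, passing the limit was not always enough; inconclusive = exactly half of the replicate wells pass the set limit; inactive = fewer than half of replicates pass the limit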
RBBP9 inhibitor: blocks human serine hydrolase RBBP9 | O75884 | recombinant RBBP9, FP-Rh probe fluorescence polarization | inhibition, % at 7.94 µM | hit rate 0.2% among 220,000;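 active = inhibition above the campaign mean of all tested compounds plus 3 SD, cut at about 14% in these data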
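Test system: recombinant human RBBP9; Timing: 30 min then 45 min, 25 °C; Detection: fluorescence polarization; Control set: RBBP9 with DMSO as uninhibited control, no-protein wells as full inhibition; Compound dosing: one concentration, 7.94 µM nominal, 0.794% DMSO; Probe or stimulus: FP-Rh activity-based probe, 375 nM before mixing.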
A number is an active result.

Screening O=C(NCc1ccco1)c1cc2ccccc2o1 returned Runt-CBFb FRET inactive, Hck-Nef inh inactive, Runt-SMMHC FRET inactive, PfM18AAP inh inactive, RanGTP-Imp inh inactive and RBBP9 inhibitor inactive.
For CCCNC(=O)C1(CC2CC(c3ccccc3)=NO2)CCN(C(=O)c2cc(OCC)c(OCC)c(OCC)c2)CC1 (stereo unspecified) the results were RanGTP-Imp inh inactive.
For CCOC(=O)c1ccc(NS(=O)(=O)c2cc3c4c(c2)CCN4C(=O)CC3)cc1 the results were RanGTP-Imp inh inactive.
`CCCCNC(=O)c1c(N)n(/N=C/c2ccccn2)c2nc3ccccc3nc12` gave Runt-CBFb FRET inactive, Hck-Nef inh inactive, Runt-SMMHC FRET inactive, PfM18AAP inh inactive, RanGTP-Imp inh inactive and RBBP9 inhibitor inactive.
CC(=O)c1cc2ccc(O)cc2oc1=O was read as Runt-CBFb FRET inactive, Hck-Nef inh active, Runt-SMMHC FRET 81, PfM18AAP inh inactive, RanGTP-Imp inh 148 and RBBP9 inhibitor inactive.
For O=C(NNC(=S)Nc1ccc(F)c(Cl)c1)c1ccccc1Br the results were Runt-CBFb FRET inactive, Hck-Nef inh inactive, Runt-SMMHC FRET inactive, PfM18AAP inh inactive, RanGTP-Imp inh inactive and RBBP9 inhibitor inactive.
Screening COc1cc(/C=N/N2C(=O)CSC2=S)cc(Br)c1O returned Runt-CBFb FRET inactive, Hck-Nef inh 76, Runt-SMMHC FRET inactive, PfM18AAP inh inactive and RBBP9 inhibitor inactive.
CCC(=O)NC(Nc1sc2c(c1C(=O)OC)CCN(C)C2)(C(F)(F)F)C(F)(F)F was read as Runt-CBFb FRET inactive, Hck-Nef inh inactive, Runt-SMMHC FRET 61.0, PfM18AAP inh inactive, RanGTP-Imp inh 66.4 and RBBP9 inhibitor inactive.
For CC1=NN(C(=O)COc2ccc(C)c(C)c2)C(O)(c2ccccc2)C1 (stereo unspecified) the results were Runt-CBFb FRET inactive, Hck-Nef inh inactive, Runt-SMMHC FRET inactive, PfM18AAP inh inactive, RanGTP-Imp inh 22.0 and RBBP9 inhibitor inactive.
Screening COc1ccc2c(c1OC)C(=O)N(c1ccc(C)c(C)c1)C2=O returned Runt-CBFb FRET inactive, Hck-Nef inh inactive, Runt-SMMHC FRET inactive, PfM18AAP inh inactive, RanGTP-Imp inh 75 and RBBP9 inhibitor inactive.
O=C(O)c1cc(O)c2c(c1)C(=O)c1cccc(O)c1C2=O was read as Runt-CBFb FRET inactive, Hck-Nef inh inactive, Runt-SMMHC FRET inactive, PfM18AAP inh 28, RanGTP-Imp inh inactive and RBBP9 inhibitor 27.
For COc1cc(C(=O)NCCNc2nc3ccc(C)cc3cc2C#N)cc(OC)c1OC the results were PfM18AAP inh inactive and RanGTP-Imp inh 81.2.
`COc1ccc(OCC(=O)NCCNC(=O)c2cccnc2)cc1` gave PfM18AAP inh inactive and RanGTP-Imp inh inactive.
For O=C(CSc1nnc(-c2ccc(O)cc2)n1-c1ccccc1)CC(=O)Nc1ccccc1 the results were Runt-CBFb FRET inactive, Hck-Nef inh inactive, Runt-SMMHC FRET inactive, PfM18AAP inh 33, RanGTP-Imp inh inactive and RBBP9 inhibitor inactive.
O=C(O)C(Cc1ccccc1)N1C(=O)/C(=C/c2ccccc2)SC1=S (stereo unspecified) was read as Runt-CBFb FRET inactive, Hck-Nef inh inactive, Runt-SMMHC FRET inactive, PfM18AAP inh inactive, RanGTP-Imp inh inactive and RBBP9 inhibitor inactive.
Screening CC(=O)NNC(=S)NCCc1ccccc1 returned Runt-CBFb FRET inactive, Hck-Nef inh inactive, Runt-SMMHC FRET inactive, PfM18AAP inh 29.6, RanGTP-Imp inh inactive and RBBP9 inhibitor inactive.
Cc1ccc2nc3c(cc(S(=O)(=O)c4ccccc4)c(=N)n3Cc3ccco3)c(=O)n2c1 was read as Runt-CBFb FRET inactive, Hck-Nef inh inactive, Runt-SMMHC FRET 92, PfM18AAP inh inactive, RanGTP-Imp inh inconclusive and RBBP9 inhibitor inactive.
For NNC(=O)COc1ccc2oc3c(c2c1)CCCC3 the results were PfM18AAP inh inactive and RanGTP-Imp inh inactive.
Screening Cc1ccc(N=C(NO)c2nonc2N)cc1 returned Runt-CBFb FRET inactive, Hck-Nef inh inactive, Runt-SMMHC FRET inactive, PfM18AAP inh inactive, RanGTP-Imp inh inactive and RBBP9 inhibitor inactive.
COc1ccc(N(C(=O)c2cccnc2)S(=O)(=O)c2cc(OC)ccc2OC)cc1 was read as PfM18AAP inh inactive and RanGTP-Imp inh inactive.
For Cc1sc(N)c(C(=O)c2ccccc2)c1C the results were Runt-CBFb FRET inactive, Hck-Nef inh inactive, Runt-SMMHC FRET inactive, PfM18AAP inh 32, RanGTP-Imp inh inactive and RBBP9 inhibitor inactive.
For O=S(=O)(c1cc(Cl)c(Cl)cc1Cl)N1CCN2CCCC2C1 (stereo unspecified) the results were PfM18AAP inh inactive and RanGTP-Imp inh inactive.
For CC(=O)c1cc2cc(O)ccc2o1 the results were Runt-CBFb FRET inactive, Hck-Nef inh 73, Runt-SMMHC FRET 70, PfM18AAP inh inactive, RanGTP-Imp inh inactive and RBBP9 inhibitor inactive.
Screening COc1ccc(N2C(=O)CC(NNC(=O)c3cccnc3)C2=O)cc1 (stereo unspecified) returned Runt-CBFb FRET inactive, Hck-Nef inh inactive, Runt-SMMHC FRET inactive, PfM18AAP inh inactive, RanGTP-Imp inh inactive and RBBP9 inhibitor inactive.
`Cc1cc(NN)nc(Cc2ccccc2)n1` gave PfM18AAP inh inactive and RanGTP-Imp inh inactive.
Cc1nc2ccccc2n1Cc1ccc(Cl)cc1 was read as PfM18AAP inh inactive and RanGTP-Imp inh inactive.
For CC(c1nc2ccccc2c(=O)[nH]1)N(C)c1ccc2ccccc2c1 (stereo unspecified) the results were Runt-CBFb FRET inactive, Hck-Nef inh inactive, Runt-SMMHC FRET inactive, PfM18AAP inh inactive, RanGTP-Imp inh 96 and RBBP9 inhibitor inactive.
CC(NCC(O)COc1ccccc1)C1COc2ccccc2O1 (stereo unspecified) was read as PfM18AAP inh inactive and RanGTP-Imp inh inactive.
N=c1c(S(=O)(=O)c2ccccc2)cc2c(=O)n3ccccc3nc2n1Cc1ccco1 was read as Runt-CBFb FRET inactive, Hck-Nef inh inactive, PfM18AAP inh inactive, RanGTP-Imp inh 85 and RBBP9 inhibitor inactive.
Cc1cc(/C=N/NC(=O)C(O)(c2ccccc2)c2ccccc2)c(C)n1-c1cccc(C(=O)O)c1 was read as Runt-CBFb FRET inactive, Hck-Nef inh inactive, Runt-SMMHC FRET inactive, PfM18AAP inh inactive, RanGTP-Imp inh inactive and RBBP9 inhibitor inactive.
O=C(O)c1cccc(S(=O)(=O)Nc2ccc3[nH]c(=O)[nH]c3c2)c1 was read as Runt-CBFb FRET inactive, Hck-Nef inh inactive, Runt-SMMHC FRET inactive, PfM18AAP inh inactive, RanGTP-Imp inh 16.4 and RBBP9 inhibitor inactive.
For CNc1ccc(Br)cc(C(=O)/C=C/c2ccc3c(c2)OCO3)c1=O the results were Runt-CBFb FRET inactive, Hck-Nef inh inactive, Runt-SMMHC FRET inactive, PfM18AAP inh 28, RanGTP-Imp inh inactive and RBBP9 inhibitor inactive.
`COCCSc1ccccc1C(=O)NCCc1ccccc1` gave Runt-CBFb FRET inactive, Hck-Nef inh inactive, Runt-SMMHC FRET inactive, PfM18AAP inh inactive, RanGTP-Imp inh inactive and RBBP9 inhibitor inactive.
For O=C(c1cnn2c(C(F)(F)F)cc(-c3cccs3)nc12)N1CCCC1 the results were Runt-CBFb FRET inactive, Hck-Nef inh inactive, Runt-SMMHC FRET inactive, PfM18AAP inh inactive, RanGTP-Imp inh inactive and RBBP9 inhibitor inactive.
